In ChEMBL document CHEMBL1122794, “[(Arylcarbonyl)oxy]propanolamines. 1. Novel beta-blockers with ultrashort duration of action” (J Med Chem, 1984):

Key:
Canis familiaris [1] = species: Canis familiaris; test: Percent inhibition of isoproterenol induced tachycardia at a dose of 1.3 microg (3-h infusion period); assay type: functional, Canis lupus familiaris
[2] = T1/2 in canine blood; assay type: ADME, […], Canis lupus familiaris; conditions: dog
In short: (§1)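 1 mL of solution containing 50 µg of compound was added to 1 mL of dog or human whole blood, or to 1 mL of 33% (w/v) canine liver homogenate. They were assayed by HPLC on a phenyl column with 60% acetonitrile/40% 0.05 M sodium phosphate (pH 6.6) and UV detection. Half-life was read graphically from concentration versus time.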

Canis familiaris [3] = species: Canis familiaris; test: Time taken for 80% recovery at a dose of 182 microg (3-h infusion period); assay type: functional, organism-based; conditions: Canis lupus familiaris
Canis familiaris [4] = species: Canis familiaris; test: Percent inhibition of isoproterenol induced tachycardia at a dose of 182 microg (3-h infusion period); assay type: functional, Canis lupus familiaris
[5] = (§2) Selectivity determined by expression 10[pA2(atria) - pA2 (trachea)] in guinea pig; assay type: functional, Cavia porcellus
Adrenergic receptor beta [6] = target: T1, Adrenergic receptor beta (Homo sapiens, UniProt P08588+P07550+P13945); test: In Vitro inhibition of the beta adrenergic receptor in guinea pig atria; assay type: tissue-based, Cavia porcellus; conditions: target entry is the homologue from another species
Adrenergic receptor beta [7] = target: T1, Adrenergic receptor beta; test: In vitro blocking of beta adrenergic receptor in guinea pig trachea; assay type: tissue-based, Cavia porcellus; conditions: target entry is the homologue from another species
Canis familiaris [8] = species: Canis familiaris; test: Time taken for 80% recovery at a dose of 27 microg (3-h infusion period); assay type: functional, organism-based; conditions: Canis lupus familiaris
Canis familiaris [9] = species: Canis familiaris; test: Percent inhibition of isoproterenol induced tachycardia at a dose of 27 microg (3-h infusion period); assay type: functional, Canis lupus familiaris
[10] = t1/2 in canine liver; assay type: ADME, Canis lupus familiaris; conditions: dog
Canis familiaris [11] = species: Canis familiaris; test: Time taken for 80% recovery at a dose of 10 microg (3-h infusion period); assay type: functional, organism-based; conditions: Canis lupus familiaris
Canis familiaris [12] = species: Canis familiaris; test: Percent inhibition of isoproterenol induced tachycardia at a dose of 10 microg (3-h infusion period); assay type: functional, Canis lupus familiaris
[13] = Stability at pH 7.4 and 37 degree Celsius (after 18 h); assay type: physicochemical; conditions: buffer
In short: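 Chemical stability was tested in pH 7.4 buffer at 37 °C. The percentage of parent compound remaining after 18 h of incubation was recorded.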

Canis familiaris [14] = species: Canis familiaris; test: Time taken for 80% recovery at a dose of 100 microg (3-h infusion period); assay type: functional, organism-based; conditions: Canis lupus familiaris
Canis familiaris [15] = species: Canis familiaris; test: Percent inhibition of isoproterenol induced tachycardia at a dose of 100 microg (3-h infusion period); assay type: functional, Canis lupus familiaris
Canis familiaris [16] = species: Canis familiaris; test: Time taken for 80% recovery at a dose of 70 microg (3-h infusion period); assay type: functional, organism-based; conditions: Canis lupus familiaris
In short: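 After the infusion ended, the time to 80% recovery of the blockade was recorded as duration of action. The listed dose is the average amount infused per minute over the 3-h period, in µg/(kg min).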

Canis familiaris [17] = species: Canis familiaris; test: Percent inhibition of isoproterenol induced tachycardia at a dose of 70 microg (3-h infusion period); assay type: functional, Canis lupus familiaris
[18] = Time in which 1/2 of the initial amount disappeared in human blood.; assay type: ADME, organism-based; in short: as §1
Canis familiaris [19] = species: Canis familiaris; test: Time taken for 80% recovery at a dose of 172 microg (3-h infusion period); assay type: functional, organism-based; conditions: Canis lupus familiaris
[20] = as §2; assay type: functional, Cavia porcellus; remark: listed apart in the source
In short: (§3)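 Selectivity index calculated as 10^[pA2(atria) − pA2(trachea)] from pA2 values measured in isolated guinea pig atria and trachea. A minus sign denotes β2 selectivity.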

[21] = Time in which 1/2 of the initial amount disappeared in canine blood; assay type: ADME, […], Canis lupus familiaris; conditions: dog; in short: as §1
[22] = target: Beta-2 adrenergic receptor (Cavia porcellus) (UniProt Q8K4Z4); test: In Vitro evaluation for […] selectivity in guinea pig; in short: as §3
Sequence of Beta-2 adrenergic receptor (Cavia porcellus) (Q8K4Z4 whole entry, looked up): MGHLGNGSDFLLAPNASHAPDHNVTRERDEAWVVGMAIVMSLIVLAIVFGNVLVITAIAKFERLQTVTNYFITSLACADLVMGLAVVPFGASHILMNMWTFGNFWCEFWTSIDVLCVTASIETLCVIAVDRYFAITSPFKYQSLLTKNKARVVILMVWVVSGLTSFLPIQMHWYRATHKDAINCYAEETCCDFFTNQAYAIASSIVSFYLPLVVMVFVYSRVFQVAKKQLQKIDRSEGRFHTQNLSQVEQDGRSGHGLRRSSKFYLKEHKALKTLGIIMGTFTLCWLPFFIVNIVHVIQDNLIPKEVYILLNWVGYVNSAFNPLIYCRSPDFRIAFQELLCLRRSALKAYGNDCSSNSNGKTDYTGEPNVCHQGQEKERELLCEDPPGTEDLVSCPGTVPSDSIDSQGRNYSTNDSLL

[23] = Time in which 1/2 of the initial amount disappeared in canine liver; assay type: ADME, […], Canis lupus familiaris; conditions: dog; in short: as §1
Canis familiaris [24] = species: Canis familiaris; test: Percent inhibition of isoproterenol induced tachycardia at a dose of 0.59-1.26 microg (3-h infusion period); assay type: functional, Canis lupus familiaris
Canis familiaris [25] = species: Canis familiaris; test: Time taken for 80% recovery at a dose of 0.59-1.26 microg (3-h infusion period); assay type: functional, organism-based; conditions: Canis lupus familiaris
Canis familiaris [26] = species: Canis familiaris; test: Percent inhibition of isoproterenol induced tachycardia at a dose of 128 microg (3-h infusion period) / 85 kg min (40-min infusion model); assay type: functional, Canis lupus familiaris
Canis familiaris [27] = species: Canis familiaris; test: Time taken for 80% recovery at a dose of 128 microg (3-h infusion period) / 85 kg min (40-min infusion model); assay type: functional, organism-based; conditions: Canis lupus familiaris
Adrenergic receptor beta [28] = target: T1, Adrenergic receptor beta; test: In vitro beta adrenergic receptor blocking in guinea pig trachea; assay type: tissue-based, Cavia porcellus; conditions: target entry is the homologue from another species
Canis familiaris [29] = species: Canis familiaris; test: Percent inhibition of isoproterenol induced tachycardia at a dose of 1.1 microg (3-h infusion period); assay type: functional, Canis lupus familiaris
Canis familiaris [30] = species: Canis familiaris; test: Time taken for 80% recovery at a dose of 1.1 microg (3-h infusion period); assay type: functional, organism-based; conditions: Canis lupus familiaris
Canis familiaris [31] = species: Canis familiaris; test: Time taken for 80% recovery at a dose of 36 microg (3-h infusion period); assay type: functional, organism-based; conditions: Canis lupus familiaris
Canis familiaris [32] = species: Canis familiaris; test: Percent inhibition of isoproterenol induced tachycardia at a dose of 36 microg (3-h infusion period); assay type: functional, Canis lupus familiaris

SMILES | half-life [2] | pA2 (Adrenergic receptor beta [6]) | pA2 (Adrenergic receptor beta [7]) | half-life [10] | Selectivity [5] | further results
CC(C)NCC(O)COc1cccc2ccccc12 (stereo not drawn) [PROPRANOLOL] | > 180 min |  |  |  |  | Inhibition (Canis familiaris [1]): 68%
CC(C)NCC(O)COC(=O)c1ccc2ccccc2c1 (stereo not drawn) |  | 6.4 | 6.6 |  | -2 | Recovery time (Canis familiaris [3]): > 60 min; Inhibition (Canis familiaris [4]): 54%
CC(C)(C)NCC(O)COC(=O)c1ccccc1O (stereo not drawn) | 41 min | 7.1 | 8 | 31 min | -9 | Recovery time (Canis familiaris [8]): > 60 min; Inhibition (Canis familiaris [9]): 73%
CC(C)(CNC(=O)Cc1ccccc1)NCC(O)COC(=O)c1ccccc1F (stereo not drawn) | 6 min | 7.4 | 8.1 | 25 min | -5 | Recovery time (Canis familiaris [11]): 19 min; Inhibition (Canis familiaris [12]): 68%
CCCOc1ccccc1C(=O)OCC(O)CNC(C)C (stereo not drawn) |  | 6.6 | 7.1 |  |  | Recovery time (Canis familiaris [19]): > 60 min; Selectivity [20]: -3.5
CC(C)(C)NCC(O)COC(=O)c1ccc(C=O)cc1 (stereo not drawn) |  | 6.2 | 6.3 |  |  | half-life [21]: 14 min; Selectivity [22]: 1; half-life [23]: 1 min
CC(C)NCC(O)COC(=O)c1ccc(N)cc1 (stereo not drawn) | > 180 min | 6.7 | 6.6 | > 180 min | 1 | Inhibition (Canis familiaris [24]): 80%; Recovery time (Canis familiaris [25]): > 60 min; half-life [18]: 60 min
CC(C)(CNC(=O)N1CCOCC1)NCC(O)COC(=O)c1ccccc1F (stereo not drawn) |  | 8.5 |  |  | 2 | pA2 (Adrenergic receptor beta [28]): 8.2; Inhibition (Canis familiaris [29]): 81%; Recovery time (Canis familiaris [30]): > 60 min

Continued, in another order:

half-life [2] | pA2 (Adrenergic receptor beta [6]) | pA2 (Adrenergic receptor beta [7]) | half-life [10] | SMILES | Selectivity [5] | further results
 | 6.1 | 5.7 |  | COc1ccc(CCNCC(O)COC(=O)c2ccccc2F)cc1OC (stereo not drawn) | 2.5 | remaining at 18 h [13]: 35%; Recovery time (Canis familiaris [14]): > 60 min; Inhibition (Canis familiaris [15]): 48%
7.3 min | 6.8 | 7.7 | 20 min | CC(C)(C)NCC(O)COC(=O)c1ccccc1 (stereo not drawn) | -8 | remaining at 18 h [13]: 99%; Recovery time (Canis familiaris [16]): > 60 min; Inhibition (Canis familiaris [17]): 65%; half-life [18]: 5.3 min
6.8 min | 6.3 | 7.2 | 8 min | CC(C)NCC(O)COC(=O)c1ccccc1 (stereo not drawn) | -7 | Inhibition (Canis familiaris [26]): 63%; Recovery time (Canis familiaris [27]): 26 min; half-life [18]: 2.3 min
8 min | 7.1 | 7 | 1 min | CCOC(=O)NCC(C)(C)NCC(O)COC(=O)c1ccccc1F (stereo not drawn) | 1 | Recovery time (Canis familiaris [31]): 8 min; Inhibition (Canis familiaris [32]): 49%
